According to ChEMBL document CHEMBL5724801, “EUbOPEN Chemogenomics Library - Multiplex” (2024):
Several values for one entry are separate records, joined by “and”; a condition that tells them apart may be missing. Equal values may be shown once.

Tested on: HEK-293T
Experiment: Multiplex assay against HEK293T
Assay type: toxicity, cell-based
Conditions: human
Procedure, shortened: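 With compound added, live cells were imaged on a CQ1 microscope at 37°C and 5% CO2; staining with Hoechst33342, BioTracker Green Microtubule Cytoskeleton Dye, MitoTracker Red and Annexin V Alexa Fluor 680 had been done at seeding. The CellPathfinder machine-learning gating scheme split cells into Hoechst high-intensity objects or normal cells, normal cells into healthy, pyknosed or fragmented nuclei, and pyknosed cells into mitotic or apoptotic. The tubulin, mitochondrial-mass and membrane-permeability phenotypes are per cents of healthy-nucleus cells.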

[1] = 12 h, 1 µM, compound concentration 1 uM
[2] = 12 h, 10 µM, compound concentration 10 uM
[3] = 24 h, 1 µM, compound concentration 1 uM
[4] = 24 h, 10 µM, compound concentration 10 uM
[5] = 48 h, 1 µM, compound concentration 1 uM
[6] = 48 h, 10 µM, compound concentration 10 uM

## Oc1c(CN2CCN(c3ccccn3)CC2)cc(Cl)c2cccnc12
[1]
  Population Apoptotic (%): 30% and 45%
  Population Fragmented Nuclei (%): 6% and 5%
  Population Healthy Nuclei (%): 83% and 80%
  Population Hoechst High Intensity Objects (%): 7%
  Population Membrane Permeable-Phenotype (%): 0%
  Population Mitochondria Different-Phenotype (%): 44% and 59%
  Population Mitotic Cells (%): 70% and 54%
  Population Normal (%): 92%
  Population Pyknosed Nuclei (%): 10% and 13%
  Population Tubulin-Different-Phenotype (%): 34% and 20%
  Total Cell Count: 424 and 354
[2]
  Population Apoptotic (%): 71% and 73%
  Population Fragmented Nuclei (%): 16% and 18%
  Population Healthy Nuclei (%): 64% and 69%
  Population Hoechst High Intensity Objects (%): 11% and 6%
  Population Membrane Permeable-Phenotype (%): 0%
  Population Mitochondria Different-Phenotype (%): 64% and 70%
  Population Mitotic Cells (%): 28% and 26%
  Population Normal (%): 88% and 93%
  Population Pyknosed Nuclei (%): 18% and 12%
  Population Tubulin-Different-Phenotype (%): 20% and 32%
  Total Cell Count: 197 and 327
[3]
  Population Apoptotic (%): 34% and 33%
  Population Fragmented Nuclei (%): 6% and 7%
  Population Healthy Nuclei (%): 84%
  Population Hoechst High Intensity Objects (%): 3%
  Population Membrane Permeable-Phenotype (%): 0%
  Population Mitochondria Different-Phenotype (%): 22% and 40%
  Population Mitotic Cells (%): 65% and 66%
  Population Normal (%): 96%
  Population Pyknosed Nuclei (%): 9% and 8%
  Population Tubulin-Different-Phenotype (%): 23% and 13%
  Total Cell Count: 529 and 427
[4]
  Population Apoptotic (%): 93% and 81%
  Population Fragmented Nuclei (%): 18% and 21%
  Population Healthy Nuclei (%): 65% and 63%
  Population Hoechst High Intensity Objects (%): 13% and 7%
  Population Membrane Permeable-Phenotype (%): 1%
  Population Mitochondria Different-Phenotype (%): 65% and 78%
  Population Mitotic Cells (%): 6% and 18%
  Population Normal (%): 86% and 92%
  Population Pyknosed Nuclei (%): 15%
  Population Tubulin-Different-Phenotype (%): 19% and 34%
  Total Cell Count: 227 and 354
[5]
  Population Apoptotic (%): 29% and 31%
  Population Fragmented Nuclei (%): 12% and 10%
  Population Healthy Nuclei (%): 80% and 83%
  Population Hoechst High Intensity Objects (%): 3%
  Population Membrane Permeable-Phenotype (%): 0%
  Population Mitochondria Different-Phenotype (%): 22% and 17%
  Population Mitotic Cells (%): 70% and 68%
  Population Normal (%): 96%
  Population Pyknosed Nuclei (%): 6% and 5%
  Population Tubulin-Different-Phenotype (%): 16% and 10%
  Total Cell Count: 689 and 518
[6]
  Population Apoptotic (%): 83% and 94%
  Population Fragmented Nuclei (%): 23% and 28%
  Population Healthy Nuclei (%): 44% and 49%
  Population Hoechst High Intensity Objects (%): 25% and 14%
  Population Membrane Permeable-Phenotype (%): 0%
  Population Mitochondria Different-Phenotype (%): 60% and 81%
  Population Normal (%): 74% and 85%
  Population Pyknosed Nuclei (%): 31% and 22%
  Population Tubulin-Different-Phenotype (%): 30% and 42%
  Total Cell Count: 204 and 295

## Cc1cc(=O)n(C)c2cc(N3C(=O)CC[C@H](NS(=O)(=O)CC(C)C)[C@H]3c3ccc(Cl)cc3)ccc12
[1]
  Population Apoptotic (%): 43% and 63%
  Population Fragmented Nuclei (%): 7% and 6%
  Population Healthy Nuclei (%): 83% and 78%
  Population Hoechst High Intensity Objects (%): 8% and 6%
  Population Membrane Permeable-Phenotype (%): 0%
  Population Mitochondria Different-Phenotype (%): 41% and 53%
  Population Mitotic Cells (%): 56% and 36%
  Population Normal (%): 91% and 93%
  Population Pyknosed Nuclei (%): 8% and 14%
  Population Tubulin-Different-Phenotype (%): 32% and 14%
  Total Cell Count: 454 and 265
[2]
  Population Apoptotic (%): 47% and 50%
  Population Fragmented Nuclei (%): 4% and 6%
  Population Healthy Nuclei (%): 70% and 66%
  Population Hoechst High Intensity Objects (%): 11% and 16%
  Population Membrane Permeable-Phenotype (%): 0%
  Population Mitochondria Different-Phenotype (%): 75% and 86%
  Population Mitotic Cells (%): 52% and 49%
  Population Normal (%): 88% and 83%
  Population Pyknosed Nuclei (%): 24% and 27%
  Population Tubulin-Different-Phenotype (%): 81% and 66%
  Total Cell Count: 368 and 331
[3]
  Population Apoptotic (%): 33% and 36%
  Population Fragmented Nuclei (%): 9% and 4%
  Population Healthy Nuclei (%): 81% and 82%
  Population Hoechst High Intensity Objects (%): 4% and 5%
  Population Membrane Permeable-Phenotype (%): 0% and 1%
  Population Mitochondria Different-Phenotype (%): 25% and 42%
  Population Mitotic Cells (%): 66% and 63%
  Population Normal (%): 95% and 94%
  Population Pyknosed Nuclei (%): 9% and 13%
  Population Tubulin-Different-Phenotype (%): 19% and 17%
  Total Cell Count: 646 and 327
[4]
  Population Apoptotic (%): 34% and 76%
  Population Fragmented Nuclei (%): 7% and 8%
  Population Healthy Nuclei (%): 72% and 67%
  Population Hoechst High Intensity Objects (%): 9% and 22%
  Population Membrane Permeable-Phenotype (%): 0%
  Population Mitochondria Different-Phenotype (%): 67% and 85%
  Population Mitotic Cells (%): 65% and 23%
  Population Normal (%): 90% and 77%
  Population Pyknosed Nuclei (%): 19% and 23%
  Population Tubulin-Different-Phenotype (%): 67% and 71%
  Total Cell Count: 419 and 328
[5]
  Population Apoptotic (%): 25% and 31%
  Population Fragmented Nuclei (%): 14% and 11%
  Population Healthy Nuclei (%): 78% and 79%
  Population Hoechst High Intensity Objects (%): 3% and 7%
  Population Membrane Permeable-Phenotype (%): 0%
  Population Mitochondria Different-Phenotype (%): 17% and 20%
  Population Mitotic Cells (%): 74% and 68%
  Population Normal (%): 96% and 92%
  Population Pyknosed Nuclei (%): 6% and 9%
  Population Tubulin-Different-Phenotype (%): 15% and 17%
  Total Cell Count: 985 and 454
[6]
  Population Apoptotic (%): 56% and 66%
  Population Fragmented Nuclei (%): 12%
  Population Healthy Nuclei (%): 77% and 67%
  Population Hoechst High Intensity Objects (%): 10% and 19%
  Population Membrane Permeable-Phenotype (%): 1% and 0%
  Population Mitochondria Different-Phenotype (%): 67% and 76%
  Population Mitotic Cells (%): 43% and 33%
  Population Normal (%): 89% and 80%
  Population Pyknosed Nuclei (%): 10% and 19%
  Population Tubulin-Different-Phenotype (%): 58% and 56%
  Total Cell Count: 548 and 371

## CCc1cc2cc(NS(=O)(=O)c3ccc(C#N)cc3)ccc2n(CC)c1=O
[1]
  Population Apoptotic (%): 43% and 40%
  Population Fragmented Nuclei (%): 8% and 7%
  Population Healthy Nuclei (%): 78%
  Population Hoechst High Intensity Objects (%): 9% and 7%
  Population Membrane Permeable-Phenotype (%): 0%
  Population Mitochondria Different-Phenotype (%): 37% and 64%
  Population Mitotic Cells (%): 56% and 59%
  Population Normal (%): 90% and 92%
  Population Pyknosed Nuclei (%): 12% and 14%
  Population Tubulin-Different-Phenotype (%): 28% and 29%
  Total Cell Count: 411 and 338
[2]
  Population Apoptotic (%): 38% and 65%
  Population Fragmented Nuclei (%): 7% and 6%
  Population Healthy Nuclei (%): 80% and 69%
  Population Hoechst High Intensity Objects (%): 7% and 16%
  Population Membrane Permeable-Phenotype (%): 0%
  Population Mitochondria Different-Phenotype (%): 47% and 71%
  Population Mitotic Cells (%): 61% and 34%
  Population Normal (%): 92% and 83%
  Population Pyknosed Nuclei (%): 12% and 23%
  Population Tubulin-Different-Phenotype (%): 48% and 41%
  Total Cell Count: 404 and 291
[3]
  Population Apoptotic (%): 29% and 43%
  Population Fragmented Nuclei (%): 8% and 7%
  Population Healthy Nuclei (%): 80% and 84%
  Population Hoechst High Intensity Objects (%): 5%
  Population Membrane Permeable-Phenotype (%): 1% and 0%
  Population Mitochondria Different-Phenotype (%): 19% and 44%
  Population Mitotic Cells (%): 70% and 56%
  Population Normal (%): 94%
  Population Pyknosed Nuclei (%): 11% and 7%
  Population Tubulin-Different-Phenotype (%): 18% and 22%
  Total Cell Count: 510 and 403
[4]
  Population Apoptotic (%): 33% and 63%
  Population Fragmented Nuclei (%): 9% and 10%
  Population Healthy Nuclei (%): 80% and 73%
  Population Hoechst High Intensity Objects (%): 6% and 17%
  Population Membrane Permeable-Phenotype (%): 0% and 1%
  Population Mitochondria Different-Phenotype (%): 36% and 58%
  Population Mitotic Cells (%): 66% and 36%
  Population Normal (%): 93% and 82%
  Population Pyknosed Nuclei (%): 10% and 16%
  Population Tubulin-Different-Phenotype (%): 32% and 29%
  Total Cell Count: 478 and 332
[5]
  Population Apoptotic (%): 30% and 38%
  Population Fragmented Nuclei (%): 11% and 14%
  Population Healthy Nuclei (%): 81% and 79%
  Population Hoechst High Intensity Objects (%): 2% and 4%
  Population Membrane Permeable-Phenotype (%): 1%
  Population Mitochondria Different-Phenotype (%): 11% and 23%
  Population Mitotic Cells (%): 69% and 61%
  Population Normal (%): 97% and 95%
  Population Pyknosed Nuclei (%): 6% and 5%
  Population Tubulin-Different-Phenotype (%): 13% and 12%
  Total Cell Count: 878 and 608
[6]
  Population Apoptotic (%): 26% and 47%
  Population Fragmented Nuclei (%): 14% and 16%
  Population Healthy Nuclei (%): 78% and 73%
  Population Hoechst High Intensity Objects (%): 4% and 10%
  Population Membrane Permeable-Phenotype (%): 1%
  Population Mitochondria Different-Phenotype (%): 23% and 40%
  Population Mitotic Cells (%): 73% and 52%
  Population Normal (%): 95% and 89%
  Population Pyknosed Nuclei (%): 6% and 9%
  Population Tubulin-Different-Phenotype (%): 20% and 23%
  Total Cell Count: 734 and 383
